TWEAK Fn14 block: inhibitors of TWEAK-Fn14 interaction signaling | TWEAK-stimulated Fn14 reporter cells, luciferase luminescence, 8 h | inhibition, % at 10 µM | actives 2% (n = 360,000) | AID 1159606; in the data active = inhibition above about 50%
TROY signal inh: inhibitors of TROY-dependent NF-kB signaling | Q293 LMP1-TROYcd NF-kB luciferase reporter, 4 h | actives 0.98% (n = 360,000) | inhibition, % at 10 µM;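 active = compounds whose plate-normalised and pattern-corrected inhibition of the luciferase reporter signal at the single screening dose is 50% or more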
CaV13 FRET inh: Disruptors of the CACNA1D IQ motif to Ca2+-dependent inactivation inhibitor domain association, primary screening, Förster resonance energy transfer in intact living … | AID 743397 | actives 0.098% (n = 340,000) | inhibition, % at 12.3 µM | HEK cells, CFP/YFP FRET ICDI-IQ, plate reader, 10 min; percent FRET-ratio fall versus neutral wells;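 active = mean replicate inhibition of at least 30% and at least 1% of replicates passing that level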;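 also: 0% = median of the neutral control wells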
XiGFP reactiv: X-chromosome reactivation activator; actives 0.055% (n = 360,000); activation, % at 7.58 µM; XiGFP mouse fibroblasts, % GFP-positive cells imaging, 3 d; cells co-treated with 5-aza-dC sensitizer; scaled so ellipticine positive control = 100%;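 active = mean normalized replicate activation at least 10% and every replicate at or above 10%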;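 also: 0% = median of on-plate neutral control wells and 100% = ellipticine 6 µM median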
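Schedule: 3 d treatment, 15 min room-temperature fixation; system: 68-5-11 XiGFP fibroblast line; buffer or medium: DMEM plus 5-aza-dC sensitizer; control set: ellipticine 6 µM positive control; compound: one concentration, pinned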
LGR2 antag: blocks bursicon-induced cAMP signaling via Drosophila LGR2 | HEK293 LGR2, CRE-luciferase, bursicon-stimulated, 4 h | inhibition, % at 9.99 µM | actives 0.35% (n = 380,000) | AID 720647;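 active = drop in luminescence signal, shown as inhibition above about 50% in the replicate tests, limit read from the data, passing the limit was not always enough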;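 also: agonist challenge used bursicon conditioned medium at about half maximal strength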
Active calls of the source: *. Shown are actives, neighbours in structure and some others; about 2% of the full set was active somewhere.

For Oc1ccc(Nc2nc(-c3ccc4ccccc4c3)cs2)cc1 the results were TWEAK Fn14 block 76* and TROY signal inh 9.
`O=C(COc1ccc(Cl)cc1)Nc1ncc([N+](=O)[O-])s1` gave TWEAK Fn14 block 79*, TROY signal inh 48, CaV13 FRET inh 1, XiGFP reactiv 0 and LGR2 antag 35.
Screening CCOc1ccc(-c2cnc3ccccc3n2)cc1 returned TWEAK Fn14 block 94*, TROY signal inh 63*, CaV13 FRET inh -5, XiGFP reactiv 0 and LGR2 antag 90*.
Screening CC(C)NC(=O)Nc1cccc2c1O[C@@H](CN(C)C(=O)NC(C)C)[C@H](C)CN(C)C2=O returned XiGFP reactiv 0.
`COCC(=O)N1CC2(C1)[C@H](c1ccc(-c3ccccc3)cc1)[C@H](CO)N2C(=O)COC` gave XiGFP reactiv 0 and LGR2 antag 9.
For COC(=O)c1ccc(-c2nc3ccccc3[nH]2)cc1 the results were TWEAK Fn14 block 56*, TROY signal inh -4, CaV13 FRET inh -6, XiGFP reactiv 0 and LGR2 antag 14.
Screening Cc1ccc(NCc2nc3ccccc3n2C)cc1 returned TWEAK Fn14 block 66*, TROY signal inh 49 and CaV13 FRET inh -2.
`Cc1noc(C)c1S(=O)(=O)Nc1ccc2c(c1)C(=O)N([C@H](C)CO)C[C@@H](C)[C@@H](CN(C)S(=O)(=O)c1cn(C)cn1)O2` gave XiGFP reactiv 0 and LGR2 antag 4.
`Cc1c(CNCC(C)c2ccccc2)c(C(=O)O)c(C)n1Cc1ccccc1` (configuration not stated) gave TWEAK Fn14 block -4, TROY signal inh -1, CaV13 FRET inh 7, XiGFP reactiv 0 and LGR2 antag -14.
Screening CCn1cc(/C=C(\NC(=O)c2ccc(C)cc2)C(=O)NCCCN2CCOCC2)c2ccccc21 returned TWEAK Fn14 block -10, TROY signal inh -29, CaV13 FRET inh -7, XiGFP reactiv 0 and LGR2 antag -8.
For COc1ccc2oc(C(=O)Nc3ccccn3)c(C)c2c1 the results were TWEAK Fn14 block 52*, TROY signal inh 8, XiGFP reactiv 0 and LGR2 antag -24.
Screening CCN(CC)Cc1c(O)ccc2occ(C(=O)c3ccc(OC)cc3)c12 returned TWEAK Fn14 block -17, TROY signal inh -4 and CaV13 FRET inh -4.
`Cc1ccc(-n2c(C)cc(/C=N/NC(=O)Cn3c4ccccc4c(=O)c4ccccc43)c2C)cc1` gave TWEAK Fn14 block -10, TROY signal inh -27, CaV13 FRET inh active, XiGFP reactiv 0 and LGR2 antag 9.
Screening CCn1c(SCC(=O)Nc2ccccc2C)nnc1-c1ccccc1O returned TWEAK Fn14 block 12, TROY signal inh 3, CaV13 FRET inh -4 and LGR2 antag 2.
CC(C)(C)c1ccc(C(=O)Nc2sc3c(c2C(=O)O)CCC3)cc1 was read as TWEAK Fn14 block 88*, TROY signal inh 62*, CaV13 FRET inh -4, XiGFP reactiv 0 and LGR2 antag 39.
`O=[N+]([O-])c1ccc(Nc2nc(N/N=C\c3ccc4c(c3)OCO4)nc(N3CCCCC3)n2)cc1` gave TWEAK Fn14 block 54*, TROY signal inh 12 and CaV13 FRET inh -4.
Screening O=c1[nH]c(C2CCN(S(=O)(=O)c3ccc4c(c3)OCCO4)CC2)nc2c1nnn2Cc1c(F)cccc1Cl returned TWEAK Fn14 block 55*, TROY signal inh 24, CaV13 FRET inh -4, XiGFP reactiv 0 and LGR2 antag -17.
CCC(=O)N1CC(=O)N2[C@@H](CO)[C@H](c3ccc(C#CC(C)C)cc3)[C@@H]2C1 was read as XiGFP reactiv 1.
`CN1C(=O)c2cc(NC(=O)c3cscn3)ccc2OC[C@@H]2O[C@@H](CC(=O)NCC3CC3)CC[C@@H]21` gave XiGFP reactiv 0 and LGR2 antag 13.
Screening Cc1ccc(NCc2nnc(SCC(=O)NNC(=O)Cc3ccccc3)n2C)cc1 returned TWEAK Fn14 block -13, TROY signal inh 5, CaV13 FRET inh 2, XiGFP reactiv 21* and LGR2 antag -11.
For COc1ccc(S(=O)(=O)Nc2ccc3c(c2)C(=O)N([C@@H](C)CO)C[C@@H](C)[C@@H](CN(C)CC2CCCCC2)OCCCC[C@@H](C)O3)cc1 the results were XiGFP reactiv 0 and LGR2 antag 9.
`COc1ccc(CCNC(=O)N2c3ccccc3Sc3ccccc32)cc1` gave TWEAK Fn14 block 55*, TROY signal inh 45 and CaV13 FRET inh -5.
For C[C@H](NC(=O)c1nc[nH]c1C(=O)NCc1ccc(CNC(=O)OC(C)(C)C)cc1)c1ccccc1 the results were TWEAK Fn14 block 22, TROY signal inh 29, CaV13 FRET inh -9, XiGFP reactiv 0 and LGR2 antag -5.
`COc1ccc(Cl)cc1-c1cc(C(=O)Nc2ccc(C)c(NS(C)(=O)=O)c2)[nH]n1` gave TWEAK Fn14 block 72*, TROY signal inh 53*, CaV13 FRET inh -7, XiGFP reactiv 0 and LGR2 antag 16.
`CN1CCN(c2ccc(-c3cccc(NC(=O)COc4ccc(Cl)cc4Cl)c3)nn2)CC1` gave TWEAK Fn14 block 63*, TROY signal inh 74*, CaV13 FRET inh -6, XiGFP reactiv 0 and LGR2 antag -27.
C[C@H](CO)N1C[C@H](C)[C@@H](CN(C)S(C)(=O)=O)Oc2ccc(NS(C)(=O)=O)cc2C1=O was read as XiGFP reactiv 0.
For NCCN1C(=O)S/C(=C\c2ccc3c(c2)OCO3)C1=O the results were TWEAK Fn14 block 66*, TROY signal inh 57*, CaV13 FRET inh -3, XiGFP reactiv 0 and LGR2 antag 31.
c1ccc(Cn2ncc3c(N4CCCCC4)ncnc32)cc1 was read as TWEAK Fn14 block 17 and TROY signal inh 18.
Cc1ccc(C)c(Cn2nc(-c3ccccc3)ccc2=O)c1 was read as TWEAK Fn14 block -18, TROY signal inh 56*, CaV13 FRET inh -4, XiGFP reactiv 0 and LGR2 antag -6.
`CSc1cccc(NC(=O)c2cnn3ccccc23)c1` gave TWEAK Fn14 block 2, TROY signal inh -59, CaV13 FRET inh -3, XiGFP reactiv 1 and LGR2 antag -71.
For CCCNC(=O)N(C)C[C@@H]1Oc2ncc(-c3ccccc3F)cc2C(=O)N([C@H](C)CO)C[C@@H]1C the results were XiGFP reactiv 0 and LGR2 antag -14.
